In ChEMBL document CHEMBL4311938, “Sirtuin inhibition and anti-cancer activities of ethyl 2-benzimidazole-5-carboxylate derivatives” (Medchemcomm, 2019):
The source made the active and inactive calls. No cut-off for these calls is given here.

Legend:
[1] = target: T1, NAD-dependent protein deacetylase sirtuin-1 (Homo sapiens, UniProt Q96EB6); assay: Inhibition of human recombinant SIRT1 using p53 (379 to 382 residues) conjugated to AMC as substrate incubated for 45 mins in presence of NAD+ by fluorescence assay
T1 sequence (Q96EB6 whole entry): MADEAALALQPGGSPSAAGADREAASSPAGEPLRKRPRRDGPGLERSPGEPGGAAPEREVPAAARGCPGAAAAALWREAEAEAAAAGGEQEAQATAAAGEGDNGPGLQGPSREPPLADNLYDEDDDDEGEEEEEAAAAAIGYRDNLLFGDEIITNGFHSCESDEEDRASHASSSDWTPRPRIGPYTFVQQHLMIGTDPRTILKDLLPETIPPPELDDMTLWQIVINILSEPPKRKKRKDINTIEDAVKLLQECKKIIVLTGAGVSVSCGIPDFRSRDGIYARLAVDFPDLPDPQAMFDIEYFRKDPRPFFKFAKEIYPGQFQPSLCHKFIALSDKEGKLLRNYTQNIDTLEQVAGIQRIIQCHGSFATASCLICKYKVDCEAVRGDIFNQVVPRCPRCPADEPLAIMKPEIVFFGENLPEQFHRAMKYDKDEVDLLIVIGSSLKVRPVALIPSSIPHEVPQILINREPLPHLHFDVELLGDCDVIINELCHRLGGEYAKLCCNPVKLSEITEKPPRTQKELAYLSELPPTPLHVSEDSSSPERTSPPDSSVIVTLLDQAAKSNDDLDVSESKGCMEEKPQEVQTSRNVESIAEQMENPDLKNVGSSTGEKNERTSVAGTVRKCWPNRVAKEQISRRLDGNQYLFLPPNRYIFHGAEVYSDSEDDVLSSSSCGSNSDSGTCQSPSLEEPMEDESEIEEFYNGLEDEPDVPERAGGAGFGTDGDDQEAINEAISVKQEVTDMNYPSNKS

[2] = target: T2, NAD-dependent protein deacetylase sirtuin-2 (Homo sapiens, UniProt Q8IXJ6); assay: Inhibition of human recombinant SIRT2 using p53 (317 to 320 residues) conjugated to AMC as substrate incubated for 45 mins in presence of NAD+ by fluorescence assay
T2 sequence (Q8IXJ6 whole entry): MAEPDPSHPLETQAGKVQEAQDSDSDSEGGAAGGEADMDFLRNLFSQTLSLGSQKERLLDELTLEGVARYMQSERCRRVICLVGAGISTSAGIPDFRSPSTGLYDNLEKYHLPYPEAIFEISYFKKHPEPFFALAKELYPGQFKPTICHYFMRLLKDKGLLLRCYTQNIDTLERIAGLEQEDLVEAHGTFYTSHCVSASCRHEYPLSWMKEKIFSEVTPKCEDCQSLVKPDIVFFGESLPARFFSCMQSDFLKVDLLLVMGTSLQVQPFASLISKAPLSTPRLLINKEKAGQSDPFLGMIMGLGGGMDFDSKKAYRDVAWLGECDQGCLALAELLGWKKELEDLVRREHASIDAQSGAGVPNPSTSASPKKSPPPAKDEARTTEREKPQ

[3] = target: T3, NAD-dependent protein deacetylase sirtuin-3, mitochondrial (Homo sapiens, UniProt Q9NTG7); assay: Inhibition of human recombinant SIRT3 using p53 (317 to 320 residues) conjugated to AMC as substrate incubated for 45 mins in presence of NAD+ by fluorescence assay
T3 sequence (Q9NTG7 whole entry): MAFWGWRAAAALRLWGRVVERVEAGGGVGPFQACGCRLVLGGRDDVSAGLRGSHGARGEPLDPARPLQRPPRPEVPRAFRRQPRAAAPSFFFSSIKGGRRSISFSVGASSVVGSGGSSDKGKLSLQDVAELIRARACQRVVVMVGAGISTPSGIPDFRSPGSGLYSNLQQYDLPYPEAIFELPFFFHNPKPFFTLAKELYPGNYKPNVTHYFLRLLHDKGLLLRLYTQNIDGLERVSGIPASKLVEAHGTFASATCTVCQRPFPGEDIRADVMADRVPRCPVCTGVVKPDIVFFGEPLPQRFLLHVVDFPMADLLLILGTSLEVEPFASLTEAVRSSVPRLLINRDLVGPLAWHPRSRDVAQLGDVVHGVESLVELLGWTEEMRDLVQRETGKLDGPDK

[4] = target: T4, NAD-dependent protein deacetylase sirtuin-2 (Homo sapiens) (UniProt Q8IXJ6); assay: Inhibition of SIRT2 in human H103 cells assessed as increase in acetylated alpha tubulin level at 5.83 uM after 72 hrs by Western blot analysis; type: cell-based
T4 sequence (whole entry): T2 sequence (Q8IXJ6 whole entry)
Method in brief: (§1)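 H103 cells were seeded at 5 × 10^5 per well and treated either for 24 h or for 72 h. Lysates were run on SDS-PAGE and blotted to PVDF. Blocking in 5% skimmed milk with primary antibody was done overnight at 4 °C. HRP secondaries were anti-mouse 1:5000 and anti-rabbit 1:1000, 1 h at room temperature, with ECL detection. Acetylated protein was normalized to actin, then to total protein, then to untreated cells. Two independent experiments were run.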

[5] = target: T5, NAD-dependent protein deacetylase sirtuin-1 (Homo sapiens) (UniProt Q96EB6); assay: Inhibition of SIRT1 in human H103 cells assessed as increase in acetylated p53 level at 5.83 uM after 72 hrs by Western blot analysis; type: cell-based; method in brief: as §1
T5 sequence (whole entry): T1 sequence (Q96EB6 whole entry)

[6] = target: T5, NAD-dependent protein deacetylase sirtuin-1 (Homo sapiens); assay: Inhibition of SIRT1 in human H103 cells assessed as increase in acetylated p53 level at 32 uM after 24 hrs by Western blot analysis; type: cell-based; method in brief: as §1
[7] = target: T6, NAD-dependent protein deacetylase sirtuin-3, mitochondrial (Homo sapiens) (UniProt Q9NTG7); assay: Inhibition of SIRT3 in human H103 cells assessed as growth inhibition after 72 hrs by MTT assay; type: cell-based
T6 sequence (whole entry): T3 sequence (Q9NTG7 whole entry)
Method in brief: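 H103 cells (ECACC) were seeded at 5 × 10^3 per well and treated for 72 h with final DMSO below 1%. Viability was read by MTT: 4 h at 37 °C in 5% CO2, formazan dissolved in DMSO, absorbance at 570 nm. Proliferation was expressed as the ratio of treated to control absorbance. Experiments were run in triplicate. GI50 was determined.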

[8] = test system: H103; assay: Cell cycle arrest in human H103 cells assessed as accumulation at G1 phase after 24 hrs by RNase/7-AAD staining based flow cytometry analysis (reference value: 38.8 %); type: functional
Method in brief: (§2)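 H103 oral squamous carcinoma cells (ECACC) were seeded at 5 × 10^5 per well, left to adhere overnight and then treated for 24 h. Cells were trypsinized, washed in PBS and fixed in ice-cold 70% ethanol for 30 min at 4 °C. They were stained with RNase plus 7-AAD in staining buffer, and DNA content was read by imaging flow cytometry at 488 nm. G1 = 2N, G2/M = 4N.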

[9] = test system: H103; assay: Cell cycle arrest in human H103 cells assessed as accumulation at S phase after 24 hrs by RNase/7-AAD staining based flow cytometry analysis (reference value: 18 %); type: functional; method in brief: as §2
[10] = test system: H103; assay: Cell cycle arrest in human H103 cells assessed as accumulation at G2/M phase after 24 hrs by RNase/7-AAD staining based flow cytometry analysis (reference value: 36.5 %); type: functional; method in brief: as §2
[11] = test system: H103; assay: Induction of apoptosis in human H103 cells assessed as viable cells after 24 hrs by AnnexinV-FLTC/propidium iodide staining based flow cytometry (reference value: 29.4 %); type: functional
[12] = test system: H103; assay: Induction of apoptosis in human H103 cells assessed as early apoptotic cells after 24 hrs by AnnexinV-FLTC/propidium iodide staining based flow cytometry (reference value: 0.01 %); type: functional
[13] = test system: H103; assay: Induction of apoptosis in human H103 cells assessed as late apoptotic cells after 24 hrs by AnnexinV-FLTC/propidium iodide staining based flow cytometry (reference value: 1.32 %); type: functional
[14] = test system: H103; assay: Induction of apoptosis in human H103 cells assessed as necrotic cells after 24 hrs by AnnexinV-FLTC/propidium iodide staining based flow cytometry (reference value: 7.49 %); type: functional

Row | Compound | IC50 [1] [µM] | IC50 [2] [µM] | IC50 [3] [µM] | inhibition [4] | inhibition [5] | inhibition [6] | GI50 [7] [µM] | Activity [8] [%] | Activity [9] [%] | Activity [10] [%] | Activity [11] [%] | Activity [12] [%] | Activity [13] [%] | Activity [14] [%]
1 | CCOC(=O)c1ccc2[nH]c(-c3ccc(Cl)cc3)nc2c1 | 33.6 | 30.5 |  |  |  |  |  |  |  |  |  |  |  | 
2 | CCOC(=O)c1ccc2[nH]c(-c3ccc(C(F)(F)F)cc3)nc2c1 | > 50 | > 50 | > 50 |  |  |  |  |  |  |  |  |  |  | 

More lines, main results first:

Row | IC50 [1] [µM] | IC50 [2] [µM] | IC50 [3] [µM] | inhibition [4] | inhibition [5] | inhibition [6] | GI50 [7] [µM] | Compound | Activity [8] [%] | Activity [9] [%] | Activity [10] [%] | Activity [11] [%] | Activity [12] [%] | Activity [13] [%] | Activity [14] [%]
3 | 7.7 | 5.6 | 9.8 | Active | inactive | inactive | 5.83 | CCOC(=O)c1ccc2[nH]c(-c3ccc4c(c3)OCO4)nc2c1 | 8.1 | 20.3 | 43.2 | 90.6 | 0.04 | 7.82 | 11.3
4 | > 50 | > 50 | > 50 |  |  |  |  | CCOC(=O)c1ccc2[nH]c(-c3ccc(OC(F)(F)F)cc3)nc2c1 |  |  |  |  |  |  | 
5 | > 50 | 45.8 | > 50 |  |  |  |  | CCOC(=O)c1ccc2[nH]c(-c3ccc(Br)cc3)nc2c1 |  |  |  |  |  |  | 
